In BindingDB's records for doi:10.1021/jm970159v (National Taiwan University, 1998):
pKi: −log10 of the molar value.

Columns and labels:
D(3) dopamine receptor = D(3) dopamine receptor (Homo sapiens, UniProt P35462); experiment: Compound is evaluated for binding affinity towards recombinant human Dopamine receptor D3 using [3H]spiperone in CHO cells at 10 uM
Procedure, shortened: (§1)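 Single-concentration screen at 10 µM in contract radioligand binding assays. Records whether inhibition of specific radioligand binding stayed below 50%.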

Histamine H1 receptor = Histamine H1 receptor (Cavia porcellus, UniProt P31389); experiment: Compound is evaluated for binding affinity towards Histamine H1 receptor using [3H]pyrilamine in guinea pig lung at 10 uM; procedure, shortened: as §1
Chain of Histamine H1 receptor (P31389 whole entry): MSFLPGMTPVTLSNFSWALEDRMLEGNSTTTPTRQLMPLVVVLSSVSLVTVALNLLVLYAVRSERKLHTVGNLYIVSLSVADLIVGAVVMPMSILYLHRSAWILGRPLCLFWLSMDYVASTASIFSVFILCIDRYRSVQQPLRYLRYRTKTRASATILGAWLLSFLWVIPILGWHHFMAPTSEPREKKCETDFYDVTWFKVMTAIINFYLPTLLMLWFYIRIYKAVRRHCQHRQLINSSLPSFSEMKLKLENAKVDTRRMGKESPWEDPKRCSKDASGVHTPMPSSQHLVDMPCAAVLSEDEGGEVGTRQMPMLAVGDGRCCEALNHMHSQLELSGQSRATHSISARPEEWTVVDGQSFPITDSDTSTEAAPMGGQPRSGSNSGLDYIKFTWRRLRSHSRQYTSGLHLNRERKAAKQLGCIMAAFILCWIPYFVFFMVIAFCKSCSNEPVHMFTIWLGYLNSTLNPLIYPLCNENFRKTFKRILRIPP

[1] = molecular target: Sigma non-opioid intracellular receptor 1 (Cavia porcellus) (UniProt Q60492); experiment: Compound is evaluated for binding affinity towards Sigma receptor using [3H]pentazocine in guinea pig brain
Chain of Sigma non-opioid intracellular receptor 1 (Cavia porcellus) (Q60492 whole entry, looked up): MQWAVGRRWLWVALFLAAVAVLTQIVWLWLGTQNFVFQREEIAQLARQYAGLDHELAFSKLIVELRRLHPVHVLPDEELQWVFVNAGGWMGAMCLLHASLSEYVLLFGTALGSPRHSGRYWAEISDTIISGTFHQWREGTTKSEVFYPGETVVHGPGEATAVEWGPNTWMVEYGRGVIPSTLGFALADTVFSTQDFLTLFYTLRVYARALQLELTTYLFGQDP

Chain of D(3) dopamine receptor (P35462 as listed by the source): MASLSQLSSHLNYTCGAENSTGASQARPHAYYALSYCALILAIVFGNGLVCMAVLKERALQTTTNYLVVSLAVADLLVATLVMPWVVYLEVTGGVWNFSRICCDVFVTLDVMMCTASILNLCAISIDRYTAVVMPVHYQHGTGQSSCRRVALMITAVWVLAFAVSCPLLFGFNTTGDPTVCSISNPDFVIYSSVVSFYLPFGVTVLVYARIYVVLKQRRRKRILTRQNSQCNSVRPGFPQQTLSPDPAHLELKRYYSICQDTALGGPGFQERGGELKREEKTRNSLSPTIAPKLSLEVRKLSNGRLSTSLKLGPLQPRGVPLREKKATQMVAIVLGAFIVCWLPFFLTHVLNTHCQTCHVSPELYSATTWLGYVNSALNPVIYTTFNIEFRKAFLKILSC

SMILES	pKi (D(3) dopamine receptor)	pKi (Histamine H1 receptor)	pKi [1]
COc1ccccc1N1CCN(C[C@H]2CN=C3c4ccccc4N=C(SC)N32)CC1	< 5.00	< 5.00	–
COc1ccccc1N1CCN(CC2CN3C(=O)Nc4ccccc4C3=N2)CC1 (stereo not drawn) [2-[4-(2-Methoxy-phenyl)-piperazin-1-ylmethyl]-2,6-dihydro-3H-imidazo[1,2-c]quinazolin-5-one]	–	–	5.40
COc1ccccc1N1CCN(Cc2cn3c(=O)[nH]c4ccccc4c3n2)CC1 [2-[4-(2-Methoxy-phenyl)-piperazin-1-ylmethyl]-6H-imidazo[1,2-c]quinazolin-5-one]	–	–	6.13
Oc1nc2ccccc2c2ncc(CN3CCN(c4ccccc4Cl)CC3)n12 [3-[4-(2-Chloro-phenyl)-piperazin-1-ylmethyl]-6H-imidazo[1,2-c]quinazolin-5-one]	–	–	5.82
COc1ccccc1N1CCN(CC2CN=C3c4ccccc4NC(=O)N32)CC1 (stereo not drawn) [3-[4-(2-Methoxy-phenyl)-piperazin-1-ylmethyl]-2,6-dihydro-3H-imidazo[1,2-c]quinazolin-5-one]	–	–	< 5.20
COc1ccccc1N1CCN(Cc2cnc3c4ccccc4nc(O)n23)CC1 [3-[4-(2-Methoxy-phenyl)-piperazin-1-ylmethyl]-6H-imidazo[1,2-c]quinazolin-5-one]	–	–	5.19
COc1ccccc1N1CCN(CCn2c(=O)[nH]c3ccccc3c2=O)CC1 [3-{2-[4-(2-Methoxy-phenyl)-piperazin-1-yl]-ethyl}-1H-quinazoline-2,4-dione]	–	–	< 5.00
